Source: article PMC5110367 (Nature chemical biology, 2016)
Changes are numbered by the printed parent chain.

Assays:
PPRE luciferase activity = assay: PPRE-luciferase assay in Pparb-null astrocytes; format: cell-based, mouse; conditions: for inhibition by GW9662 of ligand-mediated increase in PPRE-luciferase activity: Pparb-null astrocytes pre-treated with PPARγ-antagonist GW9662; for PPRE luciferase activity: Pparb-null astrocytes, 4 h
Procedure, shortened: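 Astrocytes were taken from mixed glial cultures of 7-day-old Pparb-null mouse pups and pretreated with the PPARγ antagonist GW9662. At 60–70% confluence they were transfected with tk-PPREx3-Luc reporter. After 24 h they were treated with graded concentrations of test compound for 4 h, then luciferase activity was read.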

PPARα [1] = biological target: T1, PPARα (Mus musculus, UniProt P23204); assay: PPRE-driven luciferase assay in primary astrocytes; format: cell-based; conditions: cultured astrocytes, different concentrations, 4 h
T1 sequence (P23204 1-468): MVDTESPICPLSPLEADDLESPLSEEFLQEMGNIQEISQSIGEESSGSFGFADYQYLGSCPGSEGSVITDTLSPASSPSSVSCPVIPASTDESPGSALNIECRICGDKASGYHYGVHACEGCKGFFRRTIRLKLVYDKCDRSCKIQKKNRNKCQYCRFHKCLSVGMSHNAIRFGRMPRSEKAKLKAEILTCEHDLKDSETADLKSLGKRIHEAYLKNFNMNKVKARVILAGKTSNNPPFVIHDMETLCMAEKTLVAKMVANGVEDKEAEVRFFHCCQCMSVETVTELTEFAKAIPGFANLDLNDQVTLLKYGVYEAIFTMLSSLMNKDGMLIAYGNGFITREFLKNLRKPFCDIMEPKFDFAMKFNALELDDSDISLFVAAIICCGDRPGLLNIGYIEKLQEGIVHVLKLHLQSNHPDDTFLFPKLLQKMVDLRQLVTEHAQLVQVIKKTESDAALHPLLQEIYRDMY

[2] = system: Ppara-null hippocampal neurons; assay: AMPA-driven calcium influx in transduced Ppara-null hippocampal neurons; format: cell-based, mouse; conditions: 50 μM N20C present
Procedure, shortened: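 Primary hippocampal neurons came from pooled E18 Ppara-null fetal mice. Tissue was trypsinised 5 min at 37°C and plated on poly-D-lysine in neurobasal medium. AraC (10 μM) was added next day, and cells differentiated for 9–10 days. Neurons were lentivirally transduced with the indicated Ppara construct, then given the test compound. 50 μM N20C blocked NMDA-receptor calcium flow during AMPA stimulation. Mean of three independent experiments.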

PPARα [3] = biological target: T2, PPARα (Mus musculus, UniProt P23204, Y314D); format: binding; conditions: lenti-GFP-Y314D-Ppara-transduced Ppara-null neurons
T2 sequence (P23204 1-468 Y314D): T1 sequence (P23204 1-468) with Y314D

PPARα [4] = biological target: T1, PPARα; format: binding; conditions: lenti-FL-Ppara-transduced Ppara-null neurons; not with empty lenti-vector
CREB promoter = assay: ChIP analyses of the CREB promoter; format: cell-based; conditions: ChIP followed by real-time PCR
Y314D/Y464D-Ppara = biological target: T3, Y314D/Y464D-Ppara (Mus musculus, UniProt P23204, Y314D/Y464D); format: cell-based; conditions: Ppara-null astrocytes transduced with lenti-Y314D/Y464D-Ppara, 4 h
T3 sequence (P23204 1-468 Y314D/Y464D): T1 sequence (P23204 1-468) with Y314D, Y464D

[5] = system: Ppara-null hippocampal neurons; assay: Dendritic spine density; format: cell-based, mouse; conditions: Ppara-null neurons transduced with lenti-FL-Ppara or lenti-Y464D-Ppara
Procedure, shortened: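 Ppara-null hippocampal neurons were taken from E18 fetuses and treated with 10 μM AraC to remove glia. They were differentiated 9–10 days, then transduced 48 h with lentivirions carrying GFP (vector), FL-Ppara or Y464D-Ppara. Neurons then received vehicle (DMSO) or test compound for 24 h. They were stained with Dylight-554-phalloidin, and spine density was scored by fluorescence microscopy.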

[6] = lenti-Y314D/Y464D-Ppara-transduced

## CCCCCCCCC=CCCCCCCCC(N)=O [OCT, 9-octadecenamide]
PPRE luciferase activity
  inhibition by GW9662 of ligand-mediated increase in PPRE-luciferase activity: remained unable to inhibit
  PPRE luciferase activity: markedly increased PPRE luciferase activity
PPARα [1]
  PPRE-luciferase activity: increased the PPRE-luciferase activity in a dose-dependent manner
[2]; lenti-FL-Ppara-transduced
  AMPA-mediated calcium influx: stimulated AMPA-mediated calcium influx
[2]; lenti-Y314D-Ppara-transduced
  AMPA-mediated calcium influx: only able to partially restore
[2]; [6]
  AMPA-mediated calcium influx: remained unable to increase AMPA mediated calcium influx
[2]; lenti-Y464D-Ppara-transduced
  AMPA-mediated calcium influx: remained unable to increase AMPA mediated calcium influx
PPARα [3]
  ligand detected by GC-MS in nuclear extract: low amount
PPARα [4]
  binding to de novo-synthesized PPARα (immunoprecipitation, GC-MS): found to be bound to de novo-synthesized PPARα
CREB promoter
  recruitment of PPARα and PGC1α to the CREB promoter: stimulated the recruitment of PPARα and its coactivator PGC1α to the CREB promoter
Y314D/Y464D-Ppara
  PPRE-luciferase activity: unable to stimulate PPRE-luciferase activity
[5]
  density of dendritic spines: stimulated the density of spines only when Ppara-null neurons were transduced with lenti-FL-Ppara, but not lenti-Y464D-Ppara

## CCCCCCCCCCCCCCCC(N)=O [HEX, hexadecanamide]
PPRE luciferase activity
  inhibition by GW9662 of ligand-mediated increase in PPRE-luciferase activity: remained unable to inhibit
  PPRE luciferase activity: markedly increased PPRE luciferase activity
PPARα [1]
  PPRE-luciferase activity: increased the PPRE-luciferase activity in a dose-dependent manner
[2]; lenti-FL-Ppara-transduced
  AMPA-mediated calcium influx: stimulated AMPA-mediated calcium influx
[2]; lenti-Y314D-Ppara-transduced
  AMPA-mediated calcium influx: only able to partially restore
[2]; [6]
  AMPA-mediated calcium influx: remained unable to increase AMPA mediated calcium influx
[2]; lenti-Y464D-Ppara-transduced
  AMPA-mediated calcium influx: remained unable to increase AMPA mediated calcium influx
PPARα [3]
  ligand detected by GC-MS in nuclear extract: low amount
PPARα [4]
  binding to de novo-synthesized PPARα (immunoprecipitation, GC-MS): found to be bound to de novo-synthesized PPARα
CREB promoter
  recruitment of PPARα and PGC1α to the CREB promoter: stimulated the recruitment of PPARα and its coactivator PGC1α to the CREB promoter
Y314D/Y464D-Ppara
  PPRE-luciferase activity: unable to stimulate PPRE-luciferase activity
[5]
  density of dendritic spines: stimulated the density of spines only when Ppara-null neurons were transduced with lenti-FL-Ppara, but not lenti-Y464D-Ppara
